Legend:
recombinant XPNPEP1 = recombinant XPNPEP1 (Homo sapiens, UniProt Q9NQW7); assay: Inhibition of recombinant XPNPEP1, H-Lys; format: biochemical; conditions: recombinant XPNPEP1
[1] = tested on: MV4;11, OCI-AML2, and THP-1 cells; assay: LDH release and GSDMD cleavage immunoblot in WT and CARD8^−/− cells; format: cell-based, human; conditions: 20 μM, 24 h, but not CARD8^−/−
recombinant human PEPD = target: T1, recombinant human PEPD (Homo sapiens, UniProt P12955); assay: Inhibition of recombinant PEPD, alanine release assay; format: biochemical
T1 sequence (P12955 1-493): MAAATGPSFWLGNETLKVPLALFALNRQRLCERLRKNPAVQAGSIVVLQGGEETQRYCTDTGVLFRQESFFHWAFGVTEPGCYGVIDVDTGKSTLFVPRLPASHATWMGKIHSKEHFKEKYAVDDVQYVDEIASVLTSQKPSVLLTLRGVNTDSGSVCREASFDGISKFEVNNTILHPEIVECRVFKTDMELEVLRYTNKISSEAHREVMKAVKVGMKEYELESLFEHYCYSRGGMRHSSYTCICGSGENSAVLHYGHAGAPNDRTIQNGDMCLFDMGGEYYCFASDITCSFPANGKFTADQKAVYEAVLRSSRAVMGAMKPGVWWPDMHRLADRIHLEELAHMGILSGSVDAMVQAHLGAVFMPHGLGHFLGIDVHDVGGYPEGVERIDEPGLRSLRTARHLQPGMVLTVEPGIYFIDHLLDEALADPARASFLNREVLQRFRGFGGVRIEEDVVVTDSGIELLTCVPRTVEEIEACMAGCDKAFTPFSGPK

human resting T cells = assay: GSDMD cleavage in human resting T cells; format: cell-based; conditions: 20 μM, 24 h
In short: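 Primary human T cells (>90% purity by flow cytometry) are thawed in RPMI-1640 with 10% FBS and cultured with 30 U/mL IL-2. Cells receive test compound for 24 h, then are washed twice in PBS and lysed by sonication. Protein is normalized before SDS-PAGE, and blots are probed with an anti-GSDMD rabbit polyclonal and imaged by infrared fluorescence.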

MV4;11 cells = assay: PI uptake in MV4; format: cell-based, human; conditions: 6.25 μM; WT, CASP1^−/−, CARD8^−/− cells
In short: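 MV4;11 cells (WT, CASP1−/− or CARD8−/−) were plated at 2 × 10^4 cells/well in 384-well format in RPMI and treated with test compound (6.25 μM) for 6 h before PI uptake monitoring. PI was added at 10 μM final. Fluorescence (Ex/Em 535/617 nm) was read every 5 min at 37 °C, baseline-corrected to DMSO vehicle and normalised to maximum response.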

[2] = Stability in cell culture supernatants; format: in vitro ADME
In short: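 Test compounds are incubated in conditioned medium collected from MV4;11 cultures for 24 h at 37 °C. Intact compound and the free acid product are then quantified by LC/MS, with species identified by retention time. Values are means ± SEM of three biological replicates.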

[3] = tested on: DOX-inducible CARD8 E274R mutant THP-1 cells; assay: CARD8 E274R mutant NT degradation assay in CARD8^−/− THP-1 cells; format: cell-based, human; conditions: DOX 100 ng/mL 16 h; VbP 10 μM, CQ31/CQ80 20 μM, VP-OMe 1 mM, MeBs 10 μM; 6 h
In short: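 Parental CARD8-knockout THP-1 cells carry a stably integrated doxycycline-inducible CARD8 E274R construct. Cells are grown in RPMI 1640 with L-glutamine and 10% FBS at 37 °C in 5% CO2. They are induced with or without DOX (100 ng/mL, 16 h), then exposed to test compounds for 6 h.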

OCI-AML2 cells = assay: CTG cell viability in WT and CARD8^−/− OCI-AML2 cells; format: cell-based, human; conditions: 24 h
In short: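 Test compound was added by pintool at various concentrations to OCI-AML2 cells (WT or CARD8−/−) plated at 2000 cells/well in 384-well format, in RPMI 1640 with L-glutamine and 10% FBS. Cells were incubated for 24 h at 37 °C in 5% CO2. CellTiter-Glo was then added, plates were shaken for 2 min and held at 25 °C for 10 min, and luminescence was read.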

[4] = after 24 h; cited from earlier work
THP-1 cells = assay: LDH release and GSDMD cleavage in knockout THP-1 cells; format: cell-based, human; conditions: 20 μM, 24 h
[5] = target: CARD8-DPP9 ternary complex in HEK 293T^CASP1+GSDMD cells (Homo sapiens, UniProt Q86TI2); assay: dTAG-based CARD8-DPP9 ternary complex disruption assay; format: cell-based; conditions: dTAG-13 500 nM; VbP 10 μM, CQ31 20 μM, CQ80 20 μM, VP-OMe 1 mM; 6 h; LDH release
CARD8-DPP9 ternary complex in HEK 293T^CASP1+GSDMD cells, sequence (Q86TI2 whole entry, one chain of several): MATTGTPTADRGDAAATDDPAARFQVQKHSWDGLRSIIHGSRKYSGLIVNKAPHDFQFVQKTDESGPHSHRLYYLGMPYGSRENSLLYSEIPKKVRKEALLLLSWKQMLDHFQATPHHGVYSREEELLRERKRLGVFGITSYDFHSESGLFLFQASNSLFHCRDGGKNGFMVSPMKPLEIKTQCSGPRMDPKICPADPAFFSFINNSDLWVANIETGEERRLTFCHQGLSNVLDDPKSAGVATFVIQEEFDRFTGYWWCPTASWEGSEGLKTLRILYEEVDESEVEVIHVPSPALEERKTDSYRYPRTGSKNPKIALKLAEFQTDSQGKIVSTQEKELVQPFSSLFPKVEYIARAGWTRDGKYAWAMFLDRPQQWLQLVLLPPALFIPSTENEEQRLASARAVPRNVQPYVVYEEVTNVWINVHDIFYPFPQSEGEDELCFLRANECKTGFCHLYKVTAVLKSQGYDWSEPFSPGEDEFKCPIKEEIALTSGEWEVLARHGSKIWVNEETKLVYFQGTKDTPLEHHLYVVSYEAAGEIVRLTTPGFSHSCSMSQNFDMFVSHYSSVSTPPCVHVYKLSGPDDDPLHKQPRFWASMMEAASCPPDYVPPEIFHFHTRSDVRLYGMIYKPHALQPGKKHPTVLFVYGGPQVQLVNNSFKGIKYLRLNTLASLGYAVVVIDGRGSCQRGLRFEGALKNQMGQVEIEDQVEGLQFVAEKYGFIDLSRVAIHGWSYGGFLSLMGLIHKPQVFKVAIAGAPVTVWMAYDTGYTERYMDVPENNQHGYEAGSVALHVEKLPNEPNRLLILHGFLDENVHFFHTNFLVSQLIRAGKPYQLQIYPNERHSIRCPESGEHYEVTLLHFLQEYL

recombinant XPNPEP1, sequence (Q9NQW7 whole entry): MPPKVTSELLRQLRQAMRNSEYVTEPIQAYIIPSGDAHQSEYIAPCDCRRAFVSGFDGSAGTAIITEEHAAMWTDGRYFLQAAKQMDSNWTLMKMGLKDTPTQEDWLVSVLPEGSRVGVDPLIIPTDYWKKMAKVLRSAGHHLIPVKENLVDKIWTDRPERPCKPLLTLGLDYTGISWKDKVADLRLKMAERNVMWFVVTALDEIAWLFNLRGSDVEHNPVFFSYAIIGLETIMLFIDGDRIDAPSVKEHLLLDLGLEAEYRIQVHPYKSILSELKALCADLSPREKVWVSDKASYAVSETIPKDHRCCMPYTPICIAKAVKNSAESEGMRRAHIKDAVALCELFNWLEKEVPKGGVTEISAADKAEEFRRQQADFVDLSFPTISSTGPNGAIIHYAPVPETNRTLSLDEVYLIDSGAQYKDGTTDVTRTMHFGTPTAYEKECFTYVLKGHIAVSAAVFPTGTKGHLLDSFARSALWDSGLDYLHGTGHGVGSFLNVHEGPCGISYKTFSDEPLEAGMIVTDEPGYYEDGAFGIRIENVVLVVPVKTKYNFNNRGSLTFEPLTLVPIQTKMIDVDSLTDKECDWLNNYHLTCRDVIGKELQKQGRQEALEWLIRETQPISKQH

Compound: COC(=O)[C@@H]1CCCN1C(=O)[C@@H](O)[C@H](N)CC(C)C [CQ31]
- XPNPEP1 inhibition (in words) (recombinant XPNPEP1): inhibited PEPD and XPNPEP1 similarly
- LDH release and GSDMD cleavage [1]: induced lactate dehydrogenase (LDH) release and GSDMD cleavage
- PEPD inhibition (in words) (recombinant human PEPD): inhibited PEPD and XPNPEP1 similarly
- GSDMD cleavage in human resting T cells (human resting T cells): induced GSDMD cleavage
- PI uptake in MV4;11 cells (MV4;11 cells): induced PI uptake in WT but not CASP1^−/− or CARD8^−/−
- Time to conversion to CQ04 [2]: ≤ 30 min
- Additional cell death in CARD8 E274R assay (NT degradation) [3]: do not trigger as much degradation as MeBs
- Cell death in OCI-AML2 cells (OCI-AML2 cells): induced cell death in WT but not CARD8^−/−
- De-esterification to CQ04 in cell culture [4]: completely de-esterified
- Sensitivity of PEPD and XPNPEP1 single knockout THP-1 cells (THP-1 cells): sensitive
- Sensitivity of PEPD/XPNPEP1 double knockout THP-1 cells (THP-1 cells): completely resistant
- Pyroptosis in DPP8/9^−/− THP-1 cells (THP-1 cells; LDH release and GSDMD cleavage): neither CQ80 nor CQ31 induced any additional pyroptosis
- Pyroptosis after dTAG-13 treatment (ternary complex destabilization) [5]: induce more pyroptosis after dTAG-13 treatment
